Source: PubChem BioAssay
This is a sample that favours compounds with a hit; in the whole collection about 2.1% have one here.
TLR4-MyD88 BLA = inhibitors of human TLR4-MyD88 binding. 200,000 tested, 0.18% active. HeLa CL3-4 TLR4/MyD88 BLA complementation, FRET ratio. O00206+Q99836. inhibition, % at 8.4 µM; in the data active = inhibition above about 25%;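 note: 0% = vehicle and 100% = reference inhibitor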
MC4R ag barr = agonists of human melanocortin 4 receptor (MC4R) beta-arrestin; activation, % at 8.9 µM; U2OS MC4R beta-arrestin complementation, luminescence; percent of melanotan II response, DMSO zero; P32245; 360,000 tested, 0.98% active; AID 540308;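 active = activation above a per-plate cutoff, the mean activation of sample wells on that plate plus 3 SD, cut at about 8% in these data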
NOD2-RIPK2 inh = inhibitors of human NOD2-RIPK2 interaction. inhibition, % at 4.98 µM. 360,000 tested, 0.38% active. O43353. CHO BLA complementation NOD2-RIPK2, CCF4 ratio; in the data active = inhibition above about 21%;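 note: 0% = vehicle only and 100% = reference blocker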
beta cell repl = inducers of beta-cell replication in MIN6 cells. MIN6 cells proliferation, ATPlite luminescence, 48 h; cells starved in 0.2% serum; 100% = growth in 10% serum. proliferation, % at 10 µM. 330,000 tested, 0.29% active;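 active = compounds whose signal lies at least 3.5 SD above the mean of all wells on their plate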;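 note: 0% = DMSO-treated cells in low-serum medium and 100% = 10% serum control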
MC4R antagonist = blocks human MC4R cAMP signaling; MC4R-expressing cells, MTII-stimulated cAMP, LANCE TR-FRET; AID 540295; P32245; 360,000 tested, 0.48% active; inhibition, % at 6.5 µM;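 active = inhibition above its plate's cutoff, the mean of tested wells on that plate plus 3 SD, cut at about 29% in these data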;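 note: 0% = Melanotan II alone and 100% = Melanotan II plus saturating MCL0020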
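Material – human MC4R-expressing U2OS cells · Repeats – no replicates · Detection – TR-FRET with Eu-cAMP and labeled anti-cAMP, 671 nm · Times – compound 30 min, challenge 1 h, detection 1 h · Compound – single nominal compound dose of 6.5 µM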
TLR9-MyD88 inh = blocks human TLR9 binding to MyD88; inhibition, % at 4.98 µM; 340,000 tested, 0.21% active; Q9NR96+Q99836; AID 504734; CHO BLA complementation TLR9-MyD88, CCF4 FRET ratio;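 active = inhibition above the mean over all tested compounds plus 3 SD, cut at about 21% in these data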;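 note: 0% = DMSO only wells and 100% = clavulanate BLA inhibitor control wells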
MC4R barr conf = human MC4R beta-arrestin agonism confirmation | activation, % at 8.9 µM | shares compounds with MC4R ag barr | U2OS MC4R beta-arrestin recruitment, luminescence; scaled DMSO 0%, Melanotan II 100% | 2,400 tested, 31% active;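 active = mean activation across replicates above the hit cutoff set in the earlier primary screen, cut at about 8% in these data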
MOR-DOR barr ag = activates mu-delta opioid heterodimer, MC4R agonist counter-screen | shares compounds with MC4R ag barr | U2OS PathHunter beta-arrestin, beta-gal luminescence; percent of deltorphin B response, DMSO zero | activation, % at 9.2 µM | 2,400 tested, 5.8% active | AID 602194;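 active = mean activation across replicates exceeds the hit threshold derived in the earlier primary screen, cut at about 18% in these data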;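 note: 100% = deltorphin B at 0.9 µM final and 0% = DMSO alone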
Starred values were filed as active, the others as inactive; · = no result given; ! = not confirmed by another sample.

SMILES	TLR4-MyD88 BLA	MC4R ag barr	NOD2-RIPK2 inh	beta cell repl	MC4R antagonist	TLR9-MyD88 inh	MC4R barr conf	MOR-DOR barr ag
Cc1ccc(NC(=O)NNC(=O)c2cc3ccccc3cc2O)cc1	·	12.7*	5.7	-1.3	2.3	17.0	15.1*	6.3
COc1cc2nc(SCc3ccc(C(F)(F)F)cc3)n(Cc3cccs3)c(=N)c2cc1OC	1.8	14.0*	-7.6	-1.5	12.9	-5.0	6.1	3.5
COc1ccc2cc(-c3cc(C(=O)OCC(=O)Nc4c(C)n(C)n(-c5ccccc5)c4=O)c4ccccc4n3)ccc2c1	5.0	20.6*	-3.4	·	0.4	4.4	5.2	2.7
Cc1ccsc1C(=O)Nc1ccc(OCc2ccccc2)cc1	·	9.7*	-1.2	-1.5	14.9	2.1	0.1	2.7
COc1ccc2ccc(O)c(CN(C)CC(=O)Nc3ccccc3C(F)(F)F)c2c1	·	12.8*	8.7	-2.5	14.0	6.7	7.0	9.8
COc1ccc2nc(NC(=O)CSc3nc4cccnc4n3C)sc2c1	-8.2	16.9*	-4.7	0.0	6.9	6.0	36.6*	6.6
c1ccc(Nc2nnc(-c3cccc4ccccc34)o2)cc1	·	16.8*	-5.7	-0.7	6.5	·	7.5	7.8
NC(=O)c1cc(S(=O)(=O)N2CCCC2)ccc1OCCOc1ccccc1	·	-4.3	-4.0	-1.0	4.7	-11.4	·	·
CCCn1cnc2scc(-c3ccc(OC)cc3)c2c1=O	·	-0.4	4.0	-1.7	13.6	-0.9	·	·
O=C(Nc1nccs1)c1ccc(Cl)nc1	·	-0.4	-13.2	-5.4	-4.9	-13.2	·	·
CCc1ccc(OCc2nnc(SCC(=O)N3CCN(c4ccccc4)CC3)o2)cc1	-1.0	16.6*	-14.2	-1.2	8.7	0.3	6.0	19.6*
CS(=O)(=O)c1ccc(-c2cc(NC=O)c3ncc(-c4ccc(F)cc4)n3c2)cc1	·	11.3*	-16.5	·	-2.4	·	6.0	2.5
Cc1cccc(NCC(=O)N/N=C\c2cccc(Oc3ccccc3)c2)c1	15.3	11.9*	4.5	-5.6	-1.9	-1.7	3.3	3.6
CCC(C)Sc1ccc(-c2nc3ccc(C)cn3c2NCc2ccccc2)cc1 (configuration not stated)	·	11.6*	1.1	-6.2	9.7	-6.2	5.1	7.9
Cc1ccc(C(=O)Cn2c(C(=O)/C=C/c3ccccc3)nc3ccccc32)cc1	21.0	20.4*	-9.6	-5.4	6.9	-6.2	21.0*	3.7
COc1cc2nc(SCc3ccc(Cl)cc3Cl)n(Cc3cccs3)c(=N)c2cc1OC	-3.1	-1.2	-0.7	-5.7	1.4	4.9	·	·
N=C(N)c1ccc(N=Nc2c(O)ccc3c2[nH]c2ccccc23)cc1	·	10.0*	-8.2	·	0.2	2.9	10.1*	17.1
COc1ccc(C(=O)CSc2nnc(-c3cc(C)cc(C)c3)o2)cc1	-2.9	9.8*	3.3	-0.6	10.2	-1.8	8.2	6.5
CCOc1ccc(-c2nnn(CC(=O)Nc3cc(OC)ccc3OC)n2)cc1OCC	-10.8	0.2	-0.7	0.8	1.9	-5.6	·	·
COc1ccc(/C=C2/NC(=O)N(CC(=O)Nc3cccc(C)c3)C2=O)cc1O	-19.2	-1.8	-1.6	-2.3	7.7	-8.7	·	·
Cc1nn(CC(=O)NCCCc2ccccc2)c(C)c1[N+](=O)[O-]	13.3	-2.2	-10.5	0.4	-4.4	3.7	·	·
CCN1CCN(Cc2ccc(NC(=O)c3ccc(C)c(NC(=O)c4c[nH]c5cc(C(F)(F)F)ccc5c4=O)c3)cc2C(F)(F)F)CC1	·	11.6*!	2.8	-8.1	-1.5	2.6	4.9	77.5*
Cc1cc(C)c2c(=O)n(CC(=O)NCCCN3CCOCC3)sc2n1	-4.0	-0.5	-11.8	-5.2	21.1	-0.2	·	·
Cn1nc(C(=O)NC2CCCCC2)c2c1-c1ccccc1S(=O)(=O)C2	·	2.0	-6.9	-3.1	2.6	9.7	·	·
COc1ccc(/C=C/C(=O)Nc2ccccc2C(F)(F)F)cc1	-15.3	3.4	-1.1	-3.4	21.0	1.5	·	·
SMILES	TLR4-MyD88 BLA	MC4R ag barr	NOD2-RIPK2 inh	beta cell repl	MC4R antagonist	TLR9-MyD88 inh	MC4R barr conf	MOR-DOR barr ag
COc1ccc(-c2sc3ccc(N4CCOCC4)cc3c2C#CC(C)(C)O)cc1	·	22.7*	-3.4	-5.4	18.4	-3.8	7.9	2.3
CCCN(CCC)C(=O)c1cc2c(=O)[nH]c3ccc(C)cc3c2s1	-11.8	1.2	-4.3	-0.3	15.1	6.8	·	·
Cc1ccc(NC(=O)CN(C)C(=O)CCC(=O)c2cccs2)cc1	-8.3	-1.3	-0.4	0.0	3.0	-3.7	·	·
O=[N+]([O-])c1cccc(OCC(O)CN2CCN(S(=O)(=O)c3cc(Cl)ccc3Cl)CC2)c1 (configuration not stated)	·	3.4	1.1	-2.0	8.5	-7.7	·	·
CCOc1ccc(OCC)c(NC(=O)c2nnn(CC(=O)Nc3cc(C)cc(C)c3)c2N)c1	·	42.2*	1.6	-1.9	0.4	-3.1	18.5*	8.6
Cc1ccc(-c2noc(CCC(=O)NCCCN3CCN(c4ccc(F)cc4)CC3)n2)cc1	7.1	0.9	-8.6	-3.2	5.8	5.8	·	·
COc1ccc(CN(C)CC(=O)Nc2ccccc2C(F)(F)F)cc1	15.2	1.0	-1.2	-1.3	15.8	-4.5	·	·
Cc1nn(Cc2ccccc2Cl)c(C)c1C(=O)NCc1ccco1	-2.1	-0.3	2.8	-0.3	10.4	-5.9	·	·
Cc1ccc(CNC(=O)C2CCCN(S(=O)(=O)N3CC(C)CC(C)C3)C2)cc1 (configuration not stated)	·	-2.3	4.6	-3.5	0.8	-2.7	·	·
COc1cccc(/C=C/c2[nH]c(=O)[nH]c(=O)c2[N+](=O)[O-])c1O	·	-1.4	5.8	-3.4	-1.6	-10.5	·	·
Cc1ccc(NC(=O)OCc2cccs2)cc1	·	·	·	-2.9	·	·	·	·
CC1=C([N+](=O)[O-])C(c2ccccc2)NC(=O)N1 (configuration not stated)	·	1.9	-7.0	-2.1	15.4	-2.0	·	·
O=C(Nc1cc([N+](=O)[O-])ccc1O)c1cccc(C(=O)Nc2cc([N+](=O)[O-])ccc2O)c1	·	-0.2	3.9	·	12.8	-2.4	·	·
COC(=O)C1=C(CS(=O)(=O)c2cc(Cl)ccc2OC)NC(=O)NC1c1ccc(O)c(OC)c1 (configuration not stated)	·	0.4	-5.5	-4.2	2.8	-7.1	·	·
COc1ccc(-c2ccc(C#N)c(SCC(=O)NCCc3ccccc3)n2)cc1OC	4.3	11.6*	-8.2	1.6	19.4	-2.5	4.4	5.8
CC(/C=N/NC(=O)c1cccs1)=C\c1ccccc1	0.3	15.9*	3.3	-5.0	-15.0	-0.5	2.2	8.6
COc1ccc(C(=O)CSc2nnc(CNc3ccc(C)cc3C)o2)cc1	-1.2	11.4*	-3.2	3.0	8.8	-0.4	11.1*	11.7
COC(=O)c1ccc(COc2ccc(/C=C(\C#N)c3nc4ccccc4[nH]3)cc2OC)o1	0.4	0.8	7.7	-5.3	18.2	9.0	·	·
